Only some compounds are listed: those with a hit (about 2.1% of all), similar ones and a draw of the others.
F508del corr = F508del CFTR correction, initial screen, CFBE line, single point; CFBE cells, YFP halide quenching; stimulated with forskolin plus potentiator P3; % fluorescence drop versus neutral controls; 0.36% of 350,000 active; activity (quench increase), % at 7.58 µM; AID 720511, 2013;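 active = mean added fluorescence quench of at least 8% versus neutral control, with both replicates also reaching 8%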;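 note: cells transiently co-express mutant CFTR-F508del with the halide-sensitive YFP; corrector assay measuring rescue of mutant channel to the surface after 24 h compound exposure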
SMARCA2 act = SMARCA2 (BRM) function activators, primary screen, cell-based, luminescence, high throughput; MG213 cells, MMTV-luciferase reporter, dexamethasone, overnight; activation, % at 9.1 µM; 1% of 370,000 active; AID 652017, 2013; in the data active = activation above about 7.8%;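 note: 0% = vehicle wells and 100% = reference activator wells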
MC4R antagonist = MC4R antagonists of cAMP signaling, primary screen, cell-based, TR-FRET, antagonist arm of biased-ligand search | Melanocortin receptor 4 (Homo sapiens), P32245 | MC4R-expressing cells, MTII-stimulated cAMP, LANCE TR-FRET | inhibition, % at 6.5 µM | 0.48% of 360,000 active | AID 540295, 2011;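 active = inhibition above its plate's cutoff, the mean of tested wells on that plate plus 3 SD, cut at about 29% in these data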;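 note: 0% = Melanotan II alone and 100% = Melanotan II plus saturating MCL0020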
Target sequence (P32245 whole entry, looked up): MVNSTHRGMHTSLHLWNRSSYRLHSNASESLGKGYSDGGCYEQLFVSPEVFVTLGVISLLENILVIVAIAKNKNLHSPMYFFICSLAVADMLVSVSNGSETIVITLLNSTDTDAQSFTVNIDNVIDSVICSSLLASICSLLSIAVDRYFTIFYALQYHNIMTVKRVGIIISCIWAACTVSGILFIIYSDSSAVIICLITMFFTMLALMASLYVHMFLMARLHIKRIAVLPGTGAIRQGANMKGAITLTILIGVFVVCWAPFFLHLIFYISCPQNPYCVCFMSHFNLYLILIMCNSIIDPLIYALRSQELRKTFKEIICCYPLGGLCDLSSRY
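System: U2OS cells stably expressing human melanocortin 4 receptor (MC4R). Reagent: Melanotan II challenge after compound preincubation. Doses: 6.5 µM. Times: 30-min compound, 1-h challenge, 1-h detection, room temperature. Measured by: TR-FRET with Eu-cAMP and labeled anti-cAMP, 671 nm. Replicates: singlicate.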
MC4R barr agon = MC4R agonists recruiting beta-arrestin, primary screen, cell-based, luminescence, agonist arm of biased-ligand search; Melanocortin receptor 4 (Homo sapiens), P32245; U2OS MC4R beta-arrestin complementation; percent of melanotan II response, DMSO zero; activation, % at 8.9 µM; 0.98% of 360,000 active;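 active = activation above a per-plate cutoff, the mean activation of sample wells on that plate plus 3 SD, cut at about 8% in these data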
MC4R barr conf = MC4R beta-arrestin agonists, retest, confirmation, cell-based, luminescence, U2OS; 31% of 2,400 active; U2OS MC4R beta-arrestin recruitment; scaled DMSO 0%, Melanotan II 100%; activation, % at 8.9 µM; shares compounds with MC4R barr agon; AID 602192, 2012;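 active = mean activation across replicates above the hit cutoff set in the earlier primary screen, cut at about 8% in these data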
MOR-DOR barr ag = agonists of MOR-DOR heterodimerization, counter-screen for MC4R biased agonist project, cell-based, luminescence; activation, % at 9.2 µM; shares compounds with MC4R barr agon; U2OS PathHunter beta-arrestin, beta-gal luminescence; percent of deltorphin B response, DMSO zero; 5.8% of 2,400 active;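 active = mean activation across replicates exceeds the hit threshold derived in the earlier primary screen, cut at about 18% in these data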;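 note: 100% = deltorphin B at 0.9 µM final and 0% = DMSO alone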
SMARCA2 act conf = SMARCA2 (BRM) function activators, confirmation, cell-based, luminescence, triplicate; shares compounds with SMARCA2 act; MG213 cells, MMTV-luciferase with dexamethasone, overnight; MG213 cells expressing E1A, Rb sequestered; DMSO wells 0%, reference activator 100%; activation, % at 9.1 µM; 30% of 3,500 active; AID 652260, 2013;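 active = activation above its plate's cutoff, the mean activation of tested wells plus 3 SD, cut at about 7.9% in these data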
GAL4-VP16 Luc = GAL4-VP16 luciferase reporter activation, counter-screen for SMARCA2 (BRM) activator project, cell-based, pG5luc, luminescence, high throughput. shares compounds with SMARCA2 act. HEK293 GAL4-VP16 pG5luc reporter; scaled: DMSO wells 0%, SAHA wells 100%. activation, % at 9.1 µM. 41% of 3,500 active. AID 686939, 2013;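 active = activation above the solvent-only control well mean plus 3 SD, averaged across control plates, cut at about 5.2% in these data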
* = called active by the depositor; x = no result given.

SMILES	F508del corr	SMARCA2 act	MC4R antagonist	MC4R barr agon	MC4R barr conf	MOR-DOR barr ag	SMARCA2 act conf	GAL4-VP16 Luc
O=C(C[C@@H]1CC[C@@H]2[C@H](COC[C@H](O)CN2Cc2ccc(Oc3ccccc3)cc2)O1)Nc1nccs1	7	x	x	x	x	x	x	x
CCCn1nnc(NC(=O)c2ccccc2Cl)n1	-1	3	8	-2	x	x	x	x
CO[C@H]1CN(C)C(=O)c2cc(NC(=O)NC(C)C)ccc2OC[C@H](C)N(CCC(F)(F)F)C[C@@H]1C	3	x	x	x	x	x	x	x
CC(C)(C)[S@](=O)N1Cc2cc(C(=O)N3CCCCC3)nc(-c3cccc(-c4cccc(C#N)c4)c3)c2[C@@H]1CCO	-2	x	x	x	x	x	x	x
CC(C)NC(=O)Nc1ccc2c(c1)C(=O)N([C@@H](C)CO)C[C@@H](C)[C@@H](CN(C)S(=O)(=O)c1ccc(F)cc1)OCCCC[C@@H](C)O2	3	x	x	x	x	x	x	x
O=C(O)/C=C/c1cn(Cc2ccccc2)nc1-c1ccccc1	x	-1	13	0	x	x	x	x
CN(C)C(=O)c1cccc(-c2cnc3c(NC=O)cc(-c4ccccc4Cl)cn23)c1	0	9.8*	-18	9.8*	8.9*	3	19*	4
C/C(=N/NC(=O)Nc1ccccc1)c1ccc(C)cc1	x	8.7*	2	11*	-1	3	3	0
CN(C)CC(=O)Nc1ccc2c(c1)[C@H]1C[C@H](CC(=O)NCc3cccnc3)O[C@@H](CO)[C@H]1O2	-3	x	x	x	x	x	x	x
Cc1nn(Cc2c(F)c(F)c(F)c(F)c2F)c(C)c1NC(=O)c1cccc(COc2ccccc2Cl)c1	x	13*	9	17*	6	3	4	13*
CCOc1ccc(NCC(=O)c2ccc(C)cc2)cc1	1	-3	0	-1	x	x	x	x
Cc1cccc(Nc2nc(N)nc(CN3CCC(C(N)=O)CC3)n2)c1C	x	-1	8	1	x	x	x	x
Cc1ccsc1C(=O)Nc1ccc(OCc2ccccc2)cc1	2	8.6*	15	9.7*	0	3	5	6.6*
CCS(=O)(=O)Nc1ccc2c(c1)C(=O)N(C)C[C@H](OC)[C@H](C)CN(C)[C@@H](C)CO2	0	x	x	x	x	x	x	x
C[C@H]1CN([C@@H](C)CO)C(=O)Cc2cc(NC(=O)CCN3CCOCC3)ccc2O[C@H]1CN(C)S(=O)(=O)c1ccc(Cl)cc1	2	x	x	x	x	x	x	x
O=C(NC1CCCCC1)N[C@@H]1CC[C@H](CC(=O)N2CCOCC2)O[C@@H]1CO	1	x	x	x	x	x	x	x
COc1cc2nc(Nc3ccc(C)c(Cl)c3)nc(N)c2cc1OC	5	9.5*	0	11*	18*	13	-7	-1
COc1ccccc1NC(=O)N[C@H]1C=C[C@H](CC(=O)N2CCC(Cc3ccccc3)CC2)O[C@H]1CO	2	x	x	x	x	x	x	x
Cc1cc(C)c2nc(-n3nc(C)cc3N)cc(C)c2c1	x	10*	-8	15*	2	3	8.2*	6.2*
COc1ccc(COc2ccsc2C(=O)Nc2ccc(Cl)c(Cl)c2)cc1	x	11*	-6	12*	25*	3	-3	-1
COc1ccc2c3c([nH]c2c1)[C@@H](CO)N(C(=O)C1CCC1)CC31CN(Cc2nccs2)C1	-2	x	x	x	x	x	x	x
C[C@H](O)C#Cc1ccc2c(c1)O[C@@H](CN(C)C(=O)CN(C)C)[C@@H](C)CN([C@H](C)CO)S2(=O)=O	1	x	x	x	x	x	x	x
CS(=O)(=O)c1ccccc1C(=O)Nc1ccc(-c2nc3ccccc3[nH]2)cc1	-1	8	-1	-2	x	x	x	x
COc1ccc2[nH]c3c(C)c4ccncc4c(C)c3c2c1	16*	16*	10	14*	28*	6	48*	1
N=c1n(CC(=O)c2ccc(Br)s2)c2ccccc2n1Cc1ccccc1	-8	8.2*	-2	14*	13*	18*	23*	2
SMILES	F508del corr	SMARCA2 act	MC4R antagonist	MC4R barr agon	MC4R barr conf	MOR-DOR barr ag	SMARCA2 act conf	GAL4-VP16 Luc
CN(C)CCOc1nc(-c2ccccc2)nc2c1oc1ccccc12	x	16*	-1	16*	4	6	31*	1
COc1cccc(C(=O)Nc2nnc(-c3cccs3)s2)c1	x	8.3*	-3	15*	0	4	12*	14*
O=C1Nc2ccccc2/C1=C/c1cnc(-c2ccccc2)[nH]1	6	18*	-4	20*	25*	4	13*	11*
C[C@@H](NC(=O)C[C@H]1CC[C@@H]2[C@H](COC[C@H](O)CN2C(=O)Nc2cc(Cl)cc(Cl)c2)O1)c1ccccc1	0	x	x	x	x	x	x	x
C[C@H](CO)N1C[C@H](C)[C@H](CN(C)S(C)(=O)=O)Oc2c(NS(=O)(=O)c3ccc(Cl)cc3)cccc2C1=O	3	x	x	x	x	x	x	x
C/C(=N/NC(=O)CSCc1ccc(Cl)cc1)c1cccc(NC(=O)c2ccccc2)c1	x	-2	21	22*	5	11	x	x
CCCC[n+]1c(-c2ccc(Cl)cc2Cl)csc1Nc1ccccc1	x	-2	18	-2	x	x	x	x
Cc1noc(C)c1NC(=O)Nc1ccc2c(c1)C(=O)N([C@@H](C)CO)C[C@@H](C)[C@H](CN(C)S(=O)(=O)c1c(C)noc1C)OCCCC[C@@H](C)O2	0	x	x	x	x	x	x	x
OC(CNCCc1ccc(C(F)(F)F)cc1)COc1cccc2ccccc12 (configuration not stated)	x	-3	12	15*	20*	10	x	x
C[C@H](CO)N1C[C@H](C)[C@@H](CN(C)CC2CCOCC2)Oc2cc(C3=CCCC3)ccc2S1(=O)=O	-6	x	x	x	x	x	x	x
CCCC#Cc1ccc2c(c1)O[C@H](CN(C)C(=O)C1CC1)[C@H](C)CN([C@H](C)CO)S2(=O)=O	-4	x	x	x	x	x	x	x
C[C@H]1CN([C@@H](C)CO)C(=O)c2cc(NS(=O)(=O)c3ccc(F)cc3)ccc2O[C@@H]1CN(C)C	-2	x	x	x	x	x	x	x
N#C/C(=C/c1ccco1)c1nc2ccccc2s1	x	18*	-6	9.6*	-3	4	9.3*	14*
CC(C)(C)c1ccc(C(=O)NC(=O)COC(=O)c2ccco2)cc1	-11	-1	-7	13*	1	7	x	x
Cc1ccccc1N/C(SCc1cccc(Br)c1)=C(/C#N)C(N)=O	x	9.7*	11	23*	2	9	-4	1
O=C(CNC(=O)c1cccs1)OCC(=O)c1ccc(Cl)cc1	1	0	6	-2	x	x	x	x

Screening results deposited in PubChem by several laboratories.
